Results: ChEMBL document CHEMBL1148762, “Lysosome and HER3 (ErbB3) selective anticancer agent kahalalide F: semisynthetic modifications and antifungal lead-exploration studies” (J Med Chem, 2007)
Values after ≈ are worked out from the molar mass of the structure shown. Active and inactive are the calls of the source. The rule behind the calls is not given here.

Tests used:
Fusarium proliferatum [1] = assay: Fungistatic activity against Fusarium proliferatum at 30 uM after 72 hrs by microtiter plate assay; assay type: functional, organism-based
Summary of the method: (§1)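 Conidia come from 7-day potato dextrose agar cultures, filtered and set photometrically (625 nm) to 3 × 10^5 conidia/mL. They are exposed to compound at 30 µM in 96-well microdilution broth at 24 ± 1 °C under a 12 h photoperiod. After 72 h, 20 µL per well is subcultured on drug-free potato dextrose agar at 28 °C for 3 days. No regrowth is scored fungicidal; regrowth is scored fungistatic.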

Fusarium solani [2] = assay: Fungicidal activity against Fusarium solani at 30 uM after 72 hrs by microtiter assay; assay type: functional, organism-based
Summary of the method: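 After 72 h of microtiter broth exposure at 30 µM, 20 µL from each well was plated onto compound-free potato dextrose agar and incubated 3 days at 28 °C. No regrowth was scored fungicidal; regrowth was scored fungistatic.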

Fusarium oxysporum [3] = assay: Fungistatic activity against Fusarium oxysporum at 30 uM after 72 hrs by microtiter plate assay; assay type: functional, organism-based; summary of the method: as §1
Fusarium proliferatum [4] = assay: Antimicrobial activity against Fusarium proliferatum at 0.3 uM after 72 hrs by microtiter assay; assay type: functional
Summary of the method: (§2)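 96-well microdilution broth assay with conidia (3 × 10^5 conidia/mL, harvested from 7-day PDA cultures and filtered) against F. oxysporum, F. proliferatum and F. solani at 0.3, 3 and 30 µM. Plates were held at 24 ± 1 °C under a 12 h photoperiod. Growth was read at 620 nm at 24, 48 and 72 h and reported as percent inhibition from mean absorbance with standard error.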

Fusarium proliferatum [5] = assay: Antimicrobial activity against Fusarium proliferatum at 3 uM after 48 hrs by microtiter assay; assay type: functional; summary of the method: as §2
Fusarium proliferatum [6] = assay: Antimicrobial activity against Fusarium proliferatum at 3 uM after 72 hrs by microtiter assay; assay type: functional; summary of the method: as §2
Aspergillus fumigatus = assay: Antimicrobial activity against Aspergillus fumigatus ATCC 90906; assay type: functional, organism-based
Cryptococcus neoformans = assay: Antimicrobial activity against Cryptococcus neoformans ATCC 90113; assay type: functional, organism-based
Fusarium proliferatum [7] = assay: Antimicrobial activity against Fusarium proliferatum at 0.3 uM after 48 hrs by microtiter assay; assay type: functional; summary of the method: as §2
Candida albicans = assay: Antimicrobial activity against Candida albicans ATCC 90028; assay type: functional, organism-based
[8] = test system: Mycobacterium intracellulare; assay: Antimicrobial activity against Mycobacterium intracellular ATCC 23068; assay type: functional, organism-based
Fusarium oxysporum [9] = assay: Antimicrobial activity against Fusarium oxysporum at 0.3 uM after 48 hrs by microtiter assay; assay type: functional; summary of the method: as §2
Fusarium oxysporum [10] = assay: Antimicrobial activity against Fusarium oxysporum at 0.3 uM after 72 hrs by microtiter assay; assay type: functional; summary of the method: as §2
Fusarium solani [11] = assay: Antimicrobial activity against Fusarium solani at 0.3 uM after 48 hrs by microtiter assay; assay type: functional; summary of the method: as §2
Fusarium solani [12] = assay: Antimicrobial activity against Fusarium solani at 0.3 uM after 72 hrs by microtiter assay; assay type: functional; summary of the method: as §2
Fusarium oxysporum [13] = assay: Antimicrobial activity against Fusarium oxysporum at 3 uM after 48 hrs by microtiter assay; assay type: functional; summary of the method: as §2
Fusarium oxysporum [14] = assay: Antimicrobial activity against Fusarium oxysporum at 3 uM after 72 hrs by microtiter assay; assay type: functional; summary of the method: as §2
Fusarium solani [15] = assay: Antimicrobial activity against Fusarium solani at 3 uM after 48 hrs by microtiter assay; assay type: functional; summary of the method: as §2
Fusarium solani [16] = assay: Antimicrobial activity against Fusarium solani at 3 uM after 72 hrs by microtiter assay; assay type: functional; summary of the method: as §2
Fusarium oxysporum [17] = assay: Antimicrobial activity against Fusarium oxysporum at 30 uM after 48 hrs by microtiter assay; assay type: functional; summary of the method: as §2
Fusarium oxysporum [18] = assay: Antimicrobial activity against Fusarium oxysporum at 30 uM after 72 hrs by microtiter assay; assay type: functional; summary of the method: as §2
Fusarium solani [19] = assay: Antimicrobial activity against Fusarium solani at 30 uM after 48 hrs by microtiter assay; assay type: functional; summary of the method: as §2
Fusarium solani [20] = assay: Antimicrobial activity against Fusarium solani at 30 uM after 72 hrs by microtiter assay; assay type: functional; summary of the method: as §2
Fusarium proliferatum [21] = assay: Antimicrobial activity against Fusarium proliferatum at 30 uM after 48 hrs by microtiter assay; assay type: functional; summary of the method: as §2
Fusarium proliferatum [22] = assay: Antimicrobial activity against Fusarium proliferatum at 30 uM after 72 hrs by microtiter assay; assay type: functional; summary of the method: as §2
SK-OV-3 = assay: Cytotoxicity against human SK-OV3 cells; assay type: functional
Summary of the method: (§3)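 NCI Developmental Therapeutics Program cell panel. GI50 is the concentration that reduces growth of treated cells to half that of untreated controls. TGI is the concentration that completely halts growth.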

ACHN = assay: Cytotoxicity against human ACHN cells; assay type: functional; summary of the method: as §3
PC-3 = assay: Cytotoxicity against human PC3 cells; assay type: functional; summary of the method: as §3
DU-145 = assay: Cytotoxicity against human DU145 cells; assay type: functional; summary of the method: as §3
Hs-578T = assay: Cytotoxicity against human HS578T cells; assay type: functional; summary of the method: as §3
[23] = test system: Mycobacterium tuberculosis; assay: Antibacterial activity against Mycobacterium tuberculosis H37Rv at 16 ug/mL by micro plate alamar blue assay; assay type: functional
Summary of the method: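 M. tuberculosis H37Rv ATCC 27294 grown in BACTEC 12B medium; microplate Alamar blue assay (MABA). Primary screen at a single concentration of 16 µg/mL, read as percent inhibition.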

A549 = assay: Cytotoxicity against human A549 cells; assay type: functional; summary of the method: as §3
NCI-H322M = assay: Cytotoxicity against human NCI-H322M cells; assay type: functional; summary of the method: as §3
RPMI-8226 = assay: Cytotoxicity against human RPMI8226 cells; assay type: functional; summary of the method: as §3
COLO 205 = assay: Cytotoxicity against human COLO205 cells; assay type: functional; summary of the method: as §3
HCC 2998 = assay: Cytotoxicity against human HCC2998 cells; assay type: functional; summary of the method: as §3
HCT-15 = assay: Cytotoxicity against human HCT15 cells; assay type: functional; summary of the method: as §3
HT-29 = assay: Cytotoxicity against human HT29 cells; assay type: functional; summary of the method: as §3
KM12 = assay: Cytotoxicity against human KM12 cells; assay type: functional; summary of the method: as §3
SNB-75 = assay: Cytotoxicity against human SNB75 cells; assay type: functional; summary of the method: as §3
UACC-257 = assay: Cytotoxicity against human UACC257 cells; assay type: functional; summary of the method: as §3
[24] = test system: Mycobacterium tuberculosis; assay: Antibacterial activity against Mycobacterium tuberculosis H37Rv by micro plate alamar blue assay; assay type: functional

C/C=C1\NC(=O)[C@H](Cc2ccccc2)NC(=O)[C@@H](C(C)C)NC(=O)[C@@H]([C@@H](C)CC)NC(=O)[C@H](NC(=O)[C@H](NC(=O)[C@H](CCCNCCCCCC)NC(=O)[C@H]2CCCN2C(=O)[C@@H](NC(=O)[C@H](NC(=O)[C@H](NC(=O)[C@@H](NC(=O)CCCC(C)C)C(C)C)[C@H](C)O)C(C)C)C(C)C)[C@@H](C)CC)[C@@H](C)OC(=O)[C@H](C(C)C)NC1=O
Activity (Fusarium proliferatum [1]): Active | Activity (Fusarium solani [2]): Active | Activity (Fusarium oxysporum [3]): Active

C/C=C1\NC(=O)[C@H](Cc2ccccc2)NC(=O)[C@@H](C(C)C)NC(=O)[C@@H]([C@@H](C)CC)NC(=O)[C@H](NC(=O)[C@H](NC(=O)[C@H](CCCN)NC(=O)[C@H]2CCCN2C(=O)[C@H](NC(=O)[C@@H](NC(=O)[C@@H](NC(=O)[C@H](NC(=O)CCCC(C)C)C(C)C)C(C)=O)C(C)C)C(C)C)[C@@H](C)CC)[C@@H](C)OC(=O)[C@H](C(C)C)NC1=O
inhibition at 0.3 µM (Fusarium proliferatum [4]): 0% | inhibition at 3 µM (Fusarium proliferatum [5]): 5% | inhibition at 3 µM (Fusarium proliferatum [6]): 0% | MFC (Aspergillus fumigatus): > 20 µM | MIC (Aspergillus fumigatus): > 20 µM | MFC (Cryptococcus neoformans): 20 µM (≈ 29.5 µg/mL) | MIC (Cryptococcus neoformans): 10 µM (≈ 14.8 µg/mL) | inhibition at 0.3 µM (Fusarium proliferatum [7]): 1.8% | MFC (Candida albicans): > 20 µM | MIC (Candida albicans): > 20 µM | MBC [8]: > 20 µM | MIC [8]: > 20 µM | inhibition at 0.3 µM (Fusarium oxysporum [9]): 1.8% | inhibition at 0.3 µM (Fusarium oxysporum [10]): 0% | inhibition at 0.3 µM (Fusarium solani [11]): 0% | inhibition at 0.3 µM (Fusarium solani [12]): 0% | inhibition at 3 µM (Fusarium oxysporum [13]): 1.8% | inhibition at 3 µM (Fusarium oxysporum [14]): 0% | inhibition at 3 µM (Fusarium solani [15]): 0% | inhibition at 3 µM (Fusarium solani [16]): 0% | inhibition at 30 µM (Fusarium oxysporum [17]): 91.9% | inhibition at 30 µM (Fusarium oxysporum [18]): 82.2% | inhibition at 30 µM (Fusarium solani [19]): 90.6% | inhibition at 30 µM (Fusarium solani [20]): 85.5% | inhibition at 30 µM (Fusarium proliferatum [21]): 92.7% | inhibition at 30 µM (Fusarium proliferatum [22]): 73.2%

C/C=C1\NC(=O)[C@H](Cc2ccccc2)NC(=O)[C@@H](C(C)C)NC(=O)[C@@H]([C@@H](C)CC)NC(=O)[C@H](NC(=O)[C@H](NC(=O)[C@H](CCCNCc2ccncc2)NC(=O)[C@H]2CCCN2C(=O)[C@H](NC(=O)[C@@H](NC(=O)[C@@H](NC(=O)[C@H](NC(=O)CCCC(C)C)C(C)C)[C@@H](C)O)C(C)C)C(C)C)[C@@H](C)CC)[C@@H](C)OC(=O)[C@H](C(C)C)NC1=O
GI50 (SK-OV-3): 374 nM | TGI (SK-OV-3): 1360 nM | GI50 (ACHN): 1280 nM | TGI (ACHN): 2320 nM | GI50 (PC-3): 267 nM | TGI (PC-3): 973 nM | GI50 (DU-145): 124 nM | TGI (DU-145): 266 nM | GI50 (Hs-578T): 162 nM | TGI (Hs-578T): 444 nM | inhibition at 0.3 µM (Fusarium proliferatum [4]): 0% | inhibition at 3 µM (Fusarium proliferatum [5]): 0% | inhibition at 3 µM (Fusarium proliferatum [6]): 0% | MFC (Aspergillus fumigatus): 20 µM (≈ 31.4 µg/mL) | MIC (Aspergillus fumigatus): 10 µM (≈ 15.7 µg/mL) | MFC (Cryptococcus neoformans): 5 µM (≈ 7.85 µg/mL) | MIC (Cryptococcus neoformans): 5 µM (≈ 7.85 µg/mL) | inhibition at 0.3 µM (Fusarium proliferatum [7]): 0% | MFC (Candida albicans): > 20 µM | MIC (Candida albicans): > 20 µM | MBC [8]: > 20 µM | MIC [8]: > 20 µM | inhibition at 16 µg/mL [23]: 24% | inhibition at 0.3 µM (Fusarium oxysporum [9]): 0% | inhibition at 0.3 µM (Fusarium oxysporum [10]): 0% | inhibition at 0.3 µM (Fusarium solani [11]): 0% | inhibition at 0.3 µM (Fusarium solani [12]): 0% | inhibition at 3 µM (Fusarium oxysporum [13]): 0% | inhibition at 3 µM (Fusarium oxysporum [14]): 0% | inhibition at 3 µM (Fusarium solani [15]): 0% | inhibition at 3 µM (Fusarium solani [16]): 0% | inhibition at 30 µM (Fusarium oxysporum [17]): 98.2% | inhibition at 30 µM (Fusarium oxysporum [18]): 91.2% | inhibition at 30 µM (Fusarium solani [19]): 99.2% | inhibition at 30 µM (Fusarium solani [20]): 97.5% | GI50 (A549): 189 nM | TGI (A549): 425 nM | GI50 (NCI-H322M): 131 nM | TGI (NCI-H322M): 238 nM | GI50 (RPMI-8226): 638 nM | TGI (RPMI-8226): 1890 nM | GI50 (COLO 205): 618 nM | GI50 (HCC 2998): 236 nM | TGI (HCC 2998): 732 nM | GI50 (HCT-15): 492 nM | TGI (HCT-15): 1560 nM | GI50 (HT-29): 279 nM | GI50 (KM12): 152 nM | GI50 (SNB-75): 1290 nM | TGI (SNB-75): 2610 nM | GI50 (UACC-257): 1310 nM | TGI (UACC-257): 2430 nM | inhibition at 30 µM (Fusarium proliferatum [21]): 99.1% | inhibition at 30 µM (Fusarium proliferatum [22]): 95.3%

CO[C@H]1/C=C/O[C@@]2(C)Oc3c(C)c(O)c4c(O)c(c(/C=N/N5CCN(C)CC5)c(O)c4c3C2=O)NC(=O)/C(C)=C\C=C\[C@H](C)[C@H](O)[C@@H](C)[C@@H](O)[C@@H](C)[C@H](OC(C)=O)[C@@H]1C [RIFAMPIN]
inhibition at 16 µg/mL [23]: 93% | MIC [24]: 0.08 µg/mL (≈ 0.0972 µM)
